Converted amounts (≈) assume the structure as drawn. The source made the active and inactive calls. No cut-off for these calls is given here.
What was measured:
Leishmania major [1] = assay: Antileishmanial activity against Leishmania major MHOM/SU/73/5-ASKH assessed as growth at 50 ug/ml by Alamar blue assay; assay type: functional
How it was run: (§1)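 Promastigotes grown in SDM-79, pH 7.3, with 15% heat-inactivated FCS at 28 C in 5% CO2, then seeded at 1 × 10^6 parasites/mL. Each compound tested alone at 50 μg/mL in duplicate as a control for the combination experiments; DMSO below 1% final. After 72 h at 28 C, Alamar Blue added for 4 h; fluorescence read at ex 530 / em 590 nm. Growth expressed as percentage of untreated cultures.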

[2] = target: Bifunctional dihydrofolate reductase-thymidylate synthase (Leishmania major) (UniProt P07382); assay: Inhibition of Leishmania major DHFR at 50 uM
Bifunctional dihydrofolate reductase-thymidylate synthase (Leishmania major), sequence (P07382 whole entry, looked up): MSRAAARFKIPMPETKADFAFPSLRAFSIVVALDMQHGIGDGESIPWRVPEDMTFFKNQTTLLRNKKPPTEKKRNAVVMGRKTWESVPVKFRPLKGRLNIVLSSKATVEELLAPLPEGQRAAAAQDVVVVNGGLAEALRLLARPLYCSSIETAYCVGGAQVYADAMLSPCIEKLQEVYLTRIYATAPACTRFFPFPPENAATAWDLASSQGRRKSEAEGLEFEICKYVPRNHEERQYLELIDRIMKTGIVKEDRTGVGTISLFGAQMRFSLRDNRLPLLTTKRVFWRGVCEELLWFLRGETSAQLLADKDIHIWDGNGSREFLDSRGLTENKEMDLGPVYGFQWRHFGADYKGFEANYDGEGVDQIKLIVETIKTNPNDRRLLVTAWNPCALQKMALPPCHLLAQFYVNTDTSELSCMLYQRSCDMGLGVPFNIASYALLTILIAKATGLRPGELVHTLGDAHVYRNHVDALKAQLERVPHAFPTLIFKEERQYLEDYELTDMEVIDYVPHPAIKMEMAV
How it was run: (§2)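 NADPH oxidation followed at 340 nm. Compounds in DMSO, screened at a single concentration between 25 μM and 1 mM. Measurements run in triplicate.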

[3] = target: T1, Pteridine reductase 1 (Leishmania major) (UniProt Q01782); assay: Inhibition of Leishmania major PTR1 at 5 uM
T1 sequence (whole entry): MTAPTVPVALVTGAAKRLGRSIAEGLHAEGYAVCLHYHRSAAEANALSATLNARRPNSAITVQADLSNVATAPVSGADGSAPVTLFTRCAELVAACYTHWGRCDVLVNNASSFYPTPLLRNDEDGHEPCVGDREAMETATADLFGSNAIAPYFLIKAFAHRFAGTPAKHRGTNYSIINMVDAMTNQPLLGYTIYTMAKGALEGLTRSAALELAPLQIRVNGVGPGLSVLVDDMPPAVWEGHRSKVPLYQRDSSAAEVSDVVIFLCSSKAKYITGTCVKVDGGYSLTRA
How it was run: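 Compounds dissolved in DMSO and screened at a single 5 μM concentration; DMSO kept below 1%. Measurements run in triplicate.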

Leishmania mexicana [4] = assay: Antileishmanial activity against Leishmania mexicana MHOM/BZ/84/BEL46 assessed as growth at 50 ug/ml by Alamar blue assay in presence of pyrimethamine; 5-(4-chlorophenyl)-6-ethylpyrimidine-2,4-diamine DHFR inhibitor; values are per cent of control
Leishmania major [5] = assay: Antileishmanial activity against Leishmania major MHOM/SU/73/5-ASKH assessed as growth by Alamar blue assay; assay type: functional; settings: read-out: ED50 (the source's name)
How it was run: (§3)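 Promastigotes cultured in SDM-79, pH 7.3, with 15% heat-inactivated FCS at 28 C under 5% CO2, then seeded at 1 × 10^6 parasites/mL. DMSO dilutions in medium tested from 100 μg/mL downward, DMSO <1% final. After 72 h at 28 C, Alamar Blue added for 4 h; fluorescence at ex 530 / em 590 nm. Untreated cultures set as 100%. ED50 by linear interpolation; three independent experiments, each in duplicate.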

Leishmania mexicana [6] = assay: Antileishmanial activity against Leishmania mexicana MHOM/BZ/84/BEL46 assessed as growth at 50 ug/ml by Alamar blue assay; assay type: functional; how it was run: as §1
Leishmania major [7] = assay: Antileishmanial activity against Leishmania major MHOM/SU/73/5-ASKH assessed as growth at 50 ug/ml by Alamar blue assay in presence of pyrimethamine; 5-(4-chlorophenyl)-6-ethylpyrimidine-2,4-diamine DHFR inhibitor; values are per cent of control
[8] = Cytotoxicity against human MRC5 cells after 72 hrs by Alamar blue assay; assay type: cell-based; settings: read-out: ED50
Leishmania mexicana [9] = assay: Antileishmanial activity against Leishmania mexicana MHOM/BZ/84/BEL46 assessed as growth by Alamar blue assay; assay type: functional; settings: read-out: ED50 (the source's name); how it was run: as §3
[10] = target: T2, Dihydrofolate reductase (Homo sapiens) (UniProt P00374); assay: Inhibition of human DHFR at 50 uM; how it was run: as §2
T2 sequence (whole entry): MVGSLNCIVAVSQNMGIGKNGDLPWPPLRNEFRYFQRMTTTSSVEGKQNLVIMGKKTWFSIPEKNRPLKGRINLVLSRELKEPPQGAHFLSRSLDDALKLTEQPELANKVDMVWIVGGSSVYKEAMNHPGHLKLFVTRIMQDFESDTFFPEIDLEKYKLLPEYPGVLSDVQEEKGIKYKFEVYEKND

[11] = Lipophilicity, log D of the compound in octanol buffer at pH 7.4; assay type: physicochemical
[12] = Solubility of the compound at pH 7.4; assay type: physicochemical; settings: buffer
[13] = Cytotoxicity against human MRC5 cells at 100 ug/ml after 72 hrs by Alamar blue assay; assay type: cell-based; settings: at 100 µg/mL, read-out: INH
[14] = target: Bifunctional dihydrofolate reductase-thymidylate synthase (Leishmania major) (UniProt P07382); assay: Inhibition of Leishmania major DHFR at 1 mM; how it was run: as §2
[15] = target: T2, Dihydrofolate reductase (Homo sapiens); assay: Inhibition of human DHFR at 25 uM; how it was run: as §2
[16] = target: Bifunctional dihydrofolate reductase-thymidylate synthase (Leishmania major) (UniProt P07382); assay: Inhibition of Leishmania major DHFR at 25 uM; how it was run: as §2

Row | inhibition [2] | inhibition [3] | inhibition [10] | logD [11] | solubility [12] | inhibition [14] | inhibition [15] | inhibition [16] | Compound | growth, % of control at 50 µg/mL (Leishmania major [1]) | growth, % of control at 50 µg/mL (Leishmania mexicana [4]) | EC50 (Leishmania major [5]) | growth, % of control at 50 µg/mL (Leishmania mexicana [6]) | growth, % of control at 50 µg/mL (Leishmania major [7]) | CC50 at 72 h [8] | EC50 (Leishmania mexicana [9]) | cytotoxicity at 72 h, 100 ug/ml [13]
1 | inactive | inactive |  |  |  |  |  |  | O=C(CCCl)Nc1nnc(CCCl)s1 | 7.1% | 3.5% | 22.1 µg/mL (≈ 87 µM) | 4.7% | 4.1% | 4.18 µg/mL (≈ 16.4 µM) | 10.1 µg/mL (≈ 39.7 µM) | 
2 | inactive | inactive | inactive | 1.44 | 1700 µM (≈ 328 µg/mL) |  |  |  | Nc1nnc(-c2cnccc2N)s1 | 106% | 15.6% |  | 112% | 38% |  |  | 10%
3 |  |  |  |  |  | inactive |  |  | Nc1nc2ccc(OC(F)(F)F)cc2s1 [RILUZOLE] | 102% | 15.1% |  | 21.5% | 22.9% | 27.9 µg/mL (≈ 119 µM) | 30.8 µg/mL (≈ 132 µM) | 
4 |  |  |  |  |  |  | inactive | inactive | Nc1nc2ccc([N+](=O)[O-])cc2s1 |  |  |  |  |  |  |  | 
